B1: Osa-1-4 twister ribozyme (parent)
chain: CCGCCUAACACUGCCAAUGCCGGUCCCAAGCCCGGAUAAAAGUGGAGGGGGCGG

Variants of: B1
Assay: self-cleavage, relative activity (ratio to wild type); higher = more cleavage; co-transcriptional
In short: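 A DNA template for a 54-nucleotide Oryza sativa twister ribozyme was synthesised with 97 % wild-type base and 1 % of each other base at the 48 positions downstream of the cleavage site. It was transcribed in vitro for 2 h at 37 °C, allowing co-transcriptional self-cleavage, then reverse-transcribed with a template-switching oligonucleotide, PCR-amplified and deep-sequenced. Cleavage status was scored from reads with or without upstream sequence. Relative activity is fraction cleaved normalised to wild type.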
In the case of CCGCCUAACACUGCCAAUGCCGGUCCCAAGCCCGGAUAAAACUGGAGGGUGCGG, the self-cleavage is reported as 0.32.
With CCGCCUAACACUGCCAAUGCCGGUCCCAAGCCCGGAUAAAACUGGAGGGGACGG the self-cleavage was 0.08.
In the case of CCGCCUAACACUGCCAAUGCCGGUCCCAAGCCCGGAUAAAACUGGAGGGGCCGG, the self-cleavage is reported as 0.06.
For CCGCCUAACACUGCCAAUGCCGGUCCCAAGCCCGGAUAAAACUGGAGGGGUCGG, the self-cleavage was 0.06.
Work on CCGCCUAACACUGCCAAUGCCGGUCCCAAGCCCGGAUAAAACUGGAGGGGGCAG yielded a self-cleavage of 0.14.
CCGCCUAACACUGCCAAUGCCGGUCCCAAGCCCGGAUAAAACUGGAGGGGGCCG showed a self-cleavage of 0.07.
For CCGCCUAACACUGCCAAUGCCGGUCCCAAGCCCGGAUAAAACUGGAGGGGGCUG, the self-cleavage was 0.08.
Work on CCGCCUAACACUGCCAAUGCCGGUCCCAAGCCCGGAUAAAACUGGAGGGGGCGA yielded a self-cleavage of 0.26.
With CCGCCUAACACUGCCAAUGCCGGUCCCAAGCCCGGAUAAAACUGGAGGGGGCGC the self-cleavage was 0.3.
In the case of CCGCCUAACACUGCCAAUGCCGGUCCCAAGCCCGGAUAAAACUGGAGGGGGCGU, the self-cleavage is reported as 0.43.
Variant CCGCCUAACACAGCCAAUGCCGGUCCCAAGCCCGGAUAAAACUGGAGGGGGCGG has a self-cleavage of 0.09.
For CCGCCUAACACCGCCAAUGCCGGUCCCAAGCCCGGAUAAAACUGGAGGGGGCGG, the self-cleavage was 0.08.
Variant CCGCCUAACACGGCCAAUGCCGGUCCCAAGCCCGGAUAAAACUGGAGGGGGCGG has a self-cleavage of 0.06.
In the case of CCGCCUAACACUGCCAAAGCCGGUCCCAAGCCCGGAUAAAACUGGAGGGGGCGG, the self-cleavage is reported as 0.23.
In the case of CCGCCUAACACUGCCAACGCCGGUCCCAAGCCCGGAUAAAACUGGAGGGGGCGG, the self-cleavage is reported as 0.21.
For CCGCCUAACACUGCCAAGGCCGGUCCCAAGCCCGGAUAAAACUGGAGGGGGCGG, the self-cleavage was 0.32.
For CCGCCUAACACUGCCAAUGCCGGACCCAAGCCCGGAUAAAACUGGAGGGGGCGG, the self-cleavage was 0.05.
Work on CCGCCUAACACUGCCAAUGCCGGCCCCAAGCCCGGAUAAAACUGGAGGGGGCGG yielded a self-cleavage of 0.05.
For CCGCCUAACACUGCCAAUGCCGGGCCCAAGCCCGGAUAAAACUGGAGGGGGCGG, the self-cleavage was 0.02.
Work on CCGCCUAACACUGCCAAUGCCGGUCCCAAGCCCGGAAAAAACUGGAGGGGGCGG yielded a self-cleavage of 0.21.
CCGCCUAACACUGCCAAUGCCGGUCCCAAGCCCGGACAAAACUGGAGGGGGCGG gave a self-cleavage of 0.34.
CCGCCUAACACUGCCAAUGCCGGUCCCAAGCCCGGAGAAAACUGGAGGGGGCGG gave a self-cleavage of 0.39.
In the case of CCGCCUAACACUGCCAAUGCCGGUCCCAAGCCCGGAUAAAACAGGAGGGGGCGG, the self-cleavage is reported as 0.1.
Work on CCGCCUAACACUGCCAAUGCCGGUCCCAAGCCCGGAUAAAACCGGAGGGGGCGG yielded a self-cleavage of 0.11.
For CCGCCUAACACUGCCAAUGCCGGUCCCAAGCCCGGAUAAAACGGGAGGGGGCGG, the self-cleavage was 0.09.
Work on CCGCCUAACACUGCCAAUGCCGGUCCCAAGCCCGGAUAAAAUUGGAGGGGGCGG yielded a self-cleavage of 0.14.
CCGCCUAACACUGCCAAUGCCGGUCCCAAGCCCGGAUAAAAUUAGAGGGGGCGG showed a self-cleavage of 0.35.
CCGCCUAACACUGCCAAUGCCGGUCCCAAGCCCGGAUAAAAUUCGAGGGGGCGG showed a self-cleavage of 0.26.
For CCGCCUAACACUGCCAAUGCCGGUCCCAAGCCCGGAUAAAAUUUGAGGGGGCGG, the self-cleavage was 0.15.
For CCGCCUAACACUGCCAAUGCCGGUCCCAAGCCCGGAUAAAAUUGAAGGGGGCGG, the self-cleavage was 0.05.
In the case of CCGCCUAACACUGCCAAUGCCGGUCCCAAGCCCGGAUAAAAUUGCAGGGGGCGG, the self-cleavage is reported as 0.03.
With CCGCCUAACACUGCCAAUGCCGGUCCCAAGCCCGGAUAAAAUUGUAGGGGGCGG the self-cleavage was 0.04.
CCGCCUAACACUGCCAAUGCCGGUCCCAAGCCCGGAUAAAAUUGGAAGGGGCGG gave a self-cleavage of 0.05.
In the case of CCGCCUAACACUGCCAAUGCCGGUCCCAAGCCCGGAUAAAAUUGGACGGGGCGG, the self-cleavage is reported as 0.02.
Work on CCGCCUAACACUGCCAAUGCCGGUCCCAAGCCCGGAUAAAAUUGGAUGGGGCGG yielded a self-cleavage of 0.03.
Work on CCGCCUAACACUGCCAAUGCCGGUCCCAAGCCCGGAUAAAAUUGGAGAGGGCGG yielded a self-cleavage of 0.03.
CCGCCUAACACUGCCAAUGCCGGUCCCAAGCCCGGAUAAAAUUGGAGCGGGCGG gave a self-cleavage of 0.03.
With CCGCCUAACACUGCCAAUGCCGGUCCCAAGCCCGGAUAAAAUUGGAGUGGGCGG the self-cleavage was 0.03.
CCGCCUAACACUGCCAAUGCCGGUCCCAAGCCCGGAUAAAAUUGGAGGAGGCGG showed a self-cleavage of 0.04.
CCGCCUAACACUGCCAAUGCCGGUCCCAAGCCCGGAUAAAAUUGGAGGCGGCGG gave a self-cleavage of 0.03.
For CCGCCUAACACUGCCAAUGCCGGUCCCAAGCCCGGAUAAAAUUGGAGGUGGCGG, the self-cleavage was 0.04.
With CCGCCUAACACUGCCAAUGCCGGUCCCAAGCCCGGAUAAAAUUGGAGGGAGCGG the self-cleavage was 0.32.
With CCGCCUAACACUGCCAAUGCCGGUCCCAAGCCCGGAUAAAAUUGGAGGGCGCGG the self-cleavage was 0.1.
With CCGCCUAACACUGCCAAUGCCGGUCCCAAGCCCGGAUAAAAUUGGAGGGUGCGG the self-cleavage was 0.12.
Work on CCGCCUAACACUGCCAAUGCCGGUCCCAAGCCCGGAUAAAAUUGGAGGGGACGG yielded a self-cleavage of 0.1.
Work on CCGCCUAACACUGCCAAUGCCGGUCCCAAGCCCGGAUAAAAUUGGAGGGGCCGG yielded a self-cleavage of 0.04.
Work on CCGCCUAACACUGCCAAUGCCGGUCCCAAGCCCGGAUAAAAUUGGAGGGGUCGG yielded a self-cleavage of 0.07.
With CCGCCUAACACUGCCAAUGCCGGUCCCAAGCCCGGAUAAAAUUGGAGGGGGCAG the self-cleavage was 0.1.

From the RNAGym collection of RNA variant scans (doi:10.1002/anie.201605470)
